Common to all, as to assay type: functional, Mesocricetus auratus
Assay [1] has as its system Syrian golden hamster. Description: Antihyperlipidemic activity measured by glycerol level in golden syrian hamster at 25 mg/kg. An outline of the steps: (§1)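 High-fat-diet hyperlipidemic male golden Syrian hamsters (120–130 g, n=8 per group) were dosed orally in water vehicle on days 4–10; water-only HFD hamsters served as controls. On day 10, nonfasted blood was drawn into tubes containing 120 µL NaF (4.5 mg/mL) and chilled to 0 C for 15 min. Glycerol and free fatty acids were assayed in this NaF plasma on a clinical chemistry analyser.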

In assay [2] the test system is Syrian golden hamster. Description: Antihyperlipidemic activity measured by HDL level in golden syrian hamster at 25 mg/kg. Put shortly:
(§2)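 Male golden Syrian hamsters (120–130 g), 8 per group, made hyperlipidemic on high fat diet with free access to diet and water throughout. Compound given orally in water from day 4 to day 10 (7 days); HFD hamsters given water only served as controls. On day 10, blood from nonfasted animals was drawn and cooled to 0 C for 15 min. Triglycerides, total cholesterol and HDL cholesterol were measured the same day in plasma without NaF using enzymatic kits.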

Assay [3] has as its system Syrian golden hamster. As to the kind of experiment: Antihyperlipidemic activity measured by HDL level in golden syrian hamster at 100 mg/kg, po. Put shortly: as §2
Assay [4] has as its system Syrian golden hamster. Description: Antihyperlipidemic activity measured by free fatty acid level in golden syrian hamster at 100 mg/kg, po. An outline of the steps: as §1
For assay [5], the system named is Syrian golden hamster. Description: Antihyperlipidemic activity measured by triglyceride level in golden syrian hamster at 25 mg/kg. Put shortly:
as §2

In assay [6] the test system is Syrian golden hamster. As to the kind of experiment: Antihyperlipidemic activity measured by HDL/total cholesterol ratio in golden syrian hamster at 100 mg/kg, po. An outline of the steps: as §2
The subject of assay [7] is Syrian golden hamster. As to the kind of experiment: Antihyperlipidemic activity measured by decrease in free fatty acid level in golden syrian hamster at 25 mg/kg relative to control. Set-up: scale not given: the % may be the effect or the level left. Put shortly:
as §1

Assay [8] deals with Syrian golden hamster. Description: Antihyperlipidemic activity measured by HDL/total cholesterol ratio in golden syrian hamster at 25 mg/kg. Put shortly: as §2
In assay [9] the test system is Syrian golden hamster. Description: Antihyperlipidemic activity measured by decrease in cholesterol level in golden syrian hamster at 100 mg/kg, po relative to control. Set-up: scale not given: the % may be the effect or the level left. An outline of the steps:
as §2

Assay [10] has as its system Syrian golden hamster. As to the kind of experiment: Antihyperlipidemic activity measured by cholesterol level in golden syrian hamster at 100 mg/kg, po. Put shortly:
as §2

Assay [11] concerns Syrian golden hamster. Description: Antihyperlipidemic activity measured by increase in HDL/total cholesterol ratio in golden syrian hamster at 100 mg/kg, po relative to control. An outline of the steps:
as §2

Assay [12] has as its system Syrian golden hamster. As to the kind of experiment: Antihyperlipidemic activity measured by free fatty acid level in golden syrian hamster at 25 mg/kg. An outline of the steps: as §1
Assay [13] relates to Syrian golden hamster. As to the kind of experiment: Antihyperlipidemic activity measured by increase in HDL level in golden syrian hamster at 100 mg/kg, po relative to control. An outline of the steps: as §2
For assay [14], the system named is Syrian golden hamster. As to the kind of experiment: Antihyperlipidemic activity measured by cholesterol level in golden syrian hamster at 25 mg/kg. Put shortly: as §2
Assay [15] deals with Syrian golden hamster. Description: Antihyperlipidemic activity measured by decrease in glycerol level in golden syrian hamster at 100 mg/kg, po relative to control. Set-up: scale not given: the % may be the effect or the level left. An outline of the steps: as §1
In assay [16] the test system is Syrian golden hamster. As to the kind of experiment: Antihyperlipidemic activity measured by glycerol level in golden syrian hamster at 100 mg/kg, po. An outline of the steps:
as §1

Assay [17] deals with Syrian golden hamster. As to the kind of experiment: Antihyperlipidemic activity measured by decrease in cholesterol level in golden syrian hamster at 25 mg/kg relative to control. Set-up: scale not given: the % may be the effect or the level left. An outline of the steps:
as §2

In assay [18] the test system is Syrian golden hamster. Description: Antihyperlipidemic activity measured by decrease in HDL level in golden syrian hamster at 25 mg/kg relative to control. Set-up: scale not given: the % may be the effect or the level left. Put shortly: as §2
Assay [19] has as its system Syrian golden hamster. Description: Antihyperlipidemic activity measured by decrease in triglyceride level in golden syrian hamster at 25 mg/kg relative to control. Set-up: scale not given: the % may be the effect or the level left. Put shortly:
as §2

Assay [20] concerns Syrian golden hamster. As to the kind of experiment: Antihyperlipidemic activity measured by decrease in HDL/total cholesterol ratio in golden syrian hamster at 25 mg/kg relative to control. Set-up: scale not given: the % may be the effect or the level left. Put shortly: as §2
The test system of assay [21] is Syrian golden hamster. Description: Antihyperlipidemic activity measured by decrease in glycerol level in golden syrian hamster at 25 mg/kg relative to control. Set-up: scale not given: the % may be the effect or the level left. Put shortly:
as §1

Assay [22] has as its system Syrian golden hamster. As to the kind of experiment: Antihyperlipidemic activity measured by triglyceride level in golden syrian hamster at 100 mg/kg, po. Put shortly: as §2
Assay [23] has as its system Syrian golden hamster. As to the kind of experiment: Antihyperlipidemic activity measured by decrease in triglyceride level in golden syrian hamster at 100 mg/kg, po relative to control. Set-up: scale not given: the % may be the effect or the level left. Put shortly:
as §2

For the compound `OC[C@H]1O[C@](O)(CO)[C@@H](O[C@@H]2O[C@H](CO)[C@@H](O[C@@H]3O[C@H](CO)[C@@H](O)[C@H](O)[C@H]3O)[C@H](O)[C@H]2O)[C@@H]1O`, the Activity in assay [1] is 0.77 mM; in [2], 2.64 mM; in assay [3] it was 3.4 mM; in assay [4], 726.03 µM; in assay [5], 10.23 mM; in assay [7] it was 10%. Besides, the Activity in assay [9] was found to be 15%; in [10], 9.79 mM; in assay [11] it was 29%; in assay [12] it was 0.648 mM; in assay [13], 10%; in [14] it was 10.97 mM. The Activity came to 4% in assay [15]; 0.81 mM in assay [16]; 5% in assay [17]; 15% in assay [18]; 29% in assay [19]; 11% in assay [20]. The Activity turned out to be 8% in assay [21], 6.09 mM in assay [22] and 58% in assay [23]. Also, the Ratio was 0.34 in [6] and 0.24 in assay [8].

The values above are taken from ChEMBL document CHEMBL1139743, “Synthesis and antihyperlipidemic activity of novel glycosyl fructose derivatives” (2006).
